Source: article PMC6585844 (Clinical Pharmacology in Drug Development, 2018)
Where “and” joins values, the source holds several entries; their conditions need not be identical. Identical values can stand only once. Like-named read-outs stand apart in the source and are kept apart here.

Columns and labels:
Multiple‐dose = type: in vivo, human; settings: for AUCτ, mean ± SD: after last of 9 multiple doses; for Cmax / Tmax: human, plasma, oral
Outline: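 After the single dose, the same subjects took the assigned dose twice daily, 9 doses, with only a morning dose on the final day. Morning doses were fasted; evening doses were taken without regard to meals. Plasma was sampled predose on days 3–7 (A–D) or 4–8 (E), then 0.5–12 h postdose. AUCτ by trapezoidal method; fluctuation 100*(Cmax−Cmin)/Cavg; accumulation as AUCτ/AUC0-t.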

[1] = tested on: cytochrome P450 (CYP) 2C9; settings: cited from earlier work
[2] = tested on: hypokalemic PP and hyperkalemic PP; settings: doses from approximately 100 to 200 mg/day, versus placebo; cited from earlier work
Safety/tolerability = type: in vivo, human
Outline: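 Open-label oral dose escalation. Cohorts A–E received 10 doses (1 single, then 9 twice daily). Cohort F (n = 6) took titrated twice-daily doses of 100–800 mg/day on days 1–14, up to 28 doses, and was assessed for safety only. Vital signs were taken at screening, baseline and each study day, with a 12-lead ECG at screening. AEs were recorded when reported.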

[3] = type: in vivo, human; settings: for AUC0‐t, mean ± SD: fasted, plasma to 48 h
Outline: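 Healthy adults, cohorts A–E (n = 6 each), single oral tablet dose (25–400 mg) with 8 oz water after ≥10 h fast plus 4 h more. Potassium-EDTA plasma sampled predose and 0.5–48 h, stored −70°C ≤62 days, solid-supported liquid-liquid extraction. AUC0-t by trapezoidal method; AUC0-∞ = AUC0-t + Clast/λ. BQL values taken as zero. Power-model dose proportionality with 95% CI.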

[4] = Cohort A (n = 6): 1 × 25 mg then 9 × 25 mg BID
[5] = Cohort B (n = 6): 1 × 50 mg then 9 × 50 mg BID
[6] = Cohort C (n = 6): 1 × 100 mg then 9 × 100 mg BID
[7] = Cohort D (n = 6): 1 × 200 mg then 9 × 200 mg BID
[8] = Cohort E (n = 6): 1 × 400 mg then 9 × 400 mg BID
[9] = Cohort F (n = 6): dose titration 50 to 400 mg BID, up to 28 doses
[10] = Cohort A 25 mg single oral dose (n = 6)
[11] = Cohort B 50 mg single oral dose (n = 6)
[12] = Cohort C 100 mg single oral dose (n = 6)
[13] = Cohort D 200 mg single oral dose (n = 6)
[14] = Cohort E 400 mg single oral dose (n = 6)

Structure (SMILES): NS(=O)(=O)c1cc(Cl)c(Cl)c(S(N)(=O)=O)c1 [dichlorphenamide]
- Cavg, mean ± SD (Multiple‐dose; Cohort A 25 mg BID (n = 5)): 837 ± 274 ng/mL
- AUCτ, mean ± SD (Multiple‐dose; Cohort A 25 mg BID (n = 5)): 10,038 ± 3283 ng˙h/mL
- Cavg, mean ± SD (Multiple‐dose; Cohort B 50 mg BID (n = 6)): 1527 ± 549 ng/mL
- AUCτ, mean ± SD (Multiple‐dose; Cohort B 50 mg BID (n = 6)): 18,329 ± 6593 ng˙h/mL
- Cavg, mean ± SD (Multiple‐dose; Cohort C 100 mg BID (n = 6)): 3122 ± 1108 ng/mL
- AUCτ, mean ± SD (Multiple‐dose; Cohort C 100 mg BID (n = 6)): 37,468 ± 13,298 ng˙h/mL
- Cavg, mean ± SD (Multiple‐dose; Cohort D 200 mg BID (n = 5)): 7080 ± 2854 ng/mL
- AUCτ, mean ± SD (Multiple‐dose; Cohort D 200 mg BID (n = 5)): 84,960 ± 34,245 ng˙h/mL
- Cavg, mean ± SD (Multiple‐dose; Cohort E 400 mg BID (n = 3)): 17,298 ± 5219 ng/mL
- AUCτ, mean ± SD (Multiple‐dose; Cohort E 400 mg BID (n = 3)): 207,577 ± 62,626 ng˙h/mL
- Cmax (Multiple‐dose; 25 mg): 1150 ± 239 ng/mL
- Tmax (Multiple‐dose; 25 mg): 2 h
- Cmax (Multiple‐dose; 50 mg): 2220 ± 959 ng/mL
- Tmax (Multiple‐dose; 50 mg): 3 h
- Cmax (Multiple‐dose; 100 mg): 4870 ± 1890 ng/mL
- Tmax (Multiple‐dose; 100 mg): 1.5 h
- Cmax (Multiple‐dose; 200 mg): 10700 ng/mL
- Tmax (Multiple‐dose; 200 mg): 2 h
- Cmax (Multiple‐dose; 400 mg): 26600 ng/mL
- Tmax (Multiple‐dose; 400 mg): 1 h
- Slope for LnAUCτ (dose proportionality, power model), with 95%CI (Multiple‐dose; multiple doses 25–400 mg BID): 1.09 (95%CI, 0.92–1.26)
- Slope for LnCmax (dose proportionality, power model), with 95%CI (Multiple‐dose; multiple doses 25–400 mg BID): 1.13 (95%CI, 0.95–1.31)
- Accumulation ratios of AUCτ/AUC0‐t (Multiple‐dose; multiple‐ versus single‐dose phase): greater than 1
- Effect on CYP2C9‐mediated 7‐methoxy‐4‐(trifluoromethyl)coumarin (MFC) metabolism [1]: relatively weak activator
- Frequency and severity of attacks in primary periodic paralysis [2]: significant reduction
- Tolerability for extended use (Safety/tolerability; 800 mg total daily dose, short‐term study): intolerable for extended use
- Blood potassium decreased, TEAE of any severity, subjects (Safety/tolerability; [4]): 0
- Dizziness, TEAE of any severity, subjects (Safety/tolerability; [4]): 0
- Dysgeusia, TEAE of any severity, subjects (Safety/tolerability; [4]): 0
- Dyspnea, TEAE of any severity, subjects (Safety/tolerability; [4]): 0
- Oral paresthesia, TEAE of any severity, subjects (Safety/tolerability; [4]): 0
- Paresthesia, TEAE of any severity, subjects (Safety/tolerability; [4]): 0
- Subjects discontinuing due to TEAE (Safety/tolerability; [4]): 0 n (%)
- Subjects reporting at least 1 TEAE (Safety/tolerability; [4]): 1 (16.7) n (%)
- Subjects reporting at least 1 serious TEAE (Safety/tolerability; [4]): 0 n (%)
- Total TEAEs reported (Safety/tolerability; [4]): 1
- Treatment‐related AEs reported (Safety/tolerability; [4]): 0
- Blood potassium decreased, TEAE of any severity, subjects (Safety/tolerability; [5]): 0
- Dizziness, TEAE of any severity, subjects (Safety/tolerability; [5]): 0
- Dysgeusia, TEAE of any severity, subjects (Safety/tolerability; [5]): 0
- Dyspnea, TEAE of any severity, subjects (Safety/tolerability; [5]): 0
- Oral paresthesia, TEAE of any severity, subjects (Safety/tolerability; [5]): 0
- Paresthesia, TEAE of any severity, subjects (Safety/tolerability; [5]): 0
- Subjects discontinuing due to TEAE (Safety/tolerability; [5]): 0 n (%)
- Subjects reporting at least 1 TEAE (Safety/tolerability; [5]): 1 (16.7) n (%)
- Subjects reporting at least 1 serious TEAE (Safety/tolerability; [5]): 0 n (%)
- Total TEAEs reported (Safety/tolerability; [5]): 3
- Treatment‐related AEs reported (Safety/tolerability; [5]): 2
- Blood potassium decreased, TEAE of any severity, subjects (Safety/tolerability; [6]): 1 (16.7)
- Dizziness, TEAE of any severity, subjects (Safety/tolerability; [6]): 0
- Dysgeusia, TEAE of any severity, subjects (Safety/tolerability; [6]): 0
- Dyspnea, TEAE of any severity, subjects (Safety/tolerability; [6]): 0
- Oral paresthesia, TEAE of any severity, subjects (Safety/tolerability; [6]): 0
- Paresthesia, TEAE of any severity, subjects (Safety/tolerability; [6]): 2 (33.3)
- Subjects discontinuing due to TEAE (Safety/tolerability; [6]): 0 n (%)
- Subjects reporting at least 1 TEAE (Safety/tolerability; [6]): 4 (66.7) n (%)
- Subjects reporting at least 1 serious TEAE (Safety/tolerability; [6]): 0 n (%)
- Total TEAEs reported (Safety/tolerability; [6]): 16
- Treatment‐related AEs reported (Safety/tolerability; [6]): 14
- Blood potassium decreased, TEAE of any severity, subjects (Safety/tolerability; [7]): 0
- Dizziness, TEAE of any severity, subjects (Safety/tolerability; [7]): 4 (66.7)
- Dysgeusia, TEAE of any severity, subjects (Safety/tolerability; [7]): 3 (50.0)
- Dyspnea, TEAE of any severity, subjects (Safety/tolerability; [7]): 3 (50.0)
- Oral paresthesia, TEAE of any severity, subjects (Safety/tolerability; [7]): 1 (16.7)
- Paresthesia, TEAE of any severity, subjects (Safety/tolerability; [7]): 2 (33.3)
- Subjects discontinuing due to TEAE (Safety/tolerability; [7]): 1 n (%) and 1 (16.7) n (%)
- Subjects reporting at least 1 TEAE (Safety/tolerability; [7]): 6 (100) n (%)
- Subjects reporting at least 1 serious TEAE (Safety/tolerability; [7]): 0 n (%)
- Total TEAEs reported (Safety/tolerability; [7]): 36
- Treatment‐related AEs reported (Safety/tolerability; [7]): 33
- Blood potassium decreased, TEAE of any severity, subjects (Safety/tolerability; [8]): 1 (16.7)
- Dizziness, TEAE of any severity, subjects (Safety/tolerability; [8]): 3 (50.0)
- Dysgeusia, TEAE of any severity, subjects (Safety/tolerability; [8]): 1 (16.7)
- Dyspnea, TEAE of any severity, subjects (Safety/tolerability; [8]): 1 (16.7)
- Oral paresthesia, TEAE of any severity, subjects (Safety/tolerability; [8]): 1 (16.7)
- Paresthesia, TEAE of any severity, subjects (Safety/tolerability; [8]): 4 (66.7)
- Subjects discontinuing due to TEAE (Safety/tolerability; [8]): 3 n (%) and 3 (50.0) n (%)
- Subjects reporting at least 1 TEAE (Safety/tolerability; [8]): 6 (100) n (%)
- Subjects reporting at least 1 moderate TEAE (Safety/tolerability; [8]): 1 (16.7) n (%)
- Subjects reporting at least 1 serious TEAE (Safety/tolerability; [8]): 0 n (%)
- Total TEAEs reported (Safety/tolerability; [8]): 42
- Treatment‐related AEs reported (Safety/tolerability; [8]): 39
- Dizziness, TEAE of any severity, subjects (Safety/tolerability; [9]): 0
- Dysgeusia, TEAE of any severity, subjects (Safety/tolerability; [9]): 0
- Dyspnea, TEAE of any severity, subjects (Safety/tolerability; [9]): 1 (16.7)
- Oral paresthesia, TEAE of any severity, subjects (Safety/tolerability; [9]): 0
- Paresthesia, TEAE of any severity, subjects (Safety/tolerability; [9]): 2 (33.3)
- Subjects discontinuing due to TEAE (Safety/tolerability; [9]): 6 n (%) and 6 (100) n (%)
- Subjects reporting at least 1 TEAE (Safety/tolerability; [9]): 6 (100) n (%)
- Subjects reporting at least 1 moderate TEAE (Safety/tolerability; [9]): 2 (33.3) n (%)
- Subjects reporting at least 1 serious TEAE (Safety/tolerability; [9]): 1 (16.7) n (%)
- Total TEAEs reported (Safety/tolerability; [9]): 50
- Treatment‐related AEs reported (Safety/tolerability; [9]): 40
- TEAEs reported as moderate (Safety/tolerability; all cohorts): 7
- Dizziness, number of subjects (Safety/tolerability; all cohorts (N = 36)): 7 subjects
- Paresthesia (including oral), number of subjects (Safety/tolerability; all cohorts (N = 36)): 12 subjects
- Subjects reporting at least 1 TEAE in gastrointestinal system organ class (Safety/tolerability; all cohorts (N = 36)): 28%
- Subjects reporting at least 1 TEAE in nervous system organ class (Safety/tolerability; all cohorts (N = 36)): 50%
- Subjects withdrawn/discontinued due to AEs (Safety/tolerability; all cohorts, 36 enrolled): 10 subjects
- Changes in vital signs or ECG findings (Safety/tolerability; any subject): No clinically relevant changes
- Serum potassium, clinically significant reduction in 1 subject (Safety/tolerability; cohort C, poststudy): 2.8 mmol/L
- Serious TEAE of rash requiring brief hospitalization, subjects (Safety/tolerability; cohort F): 1 subject
- Subjects with below‐normal serum potassium (Safety/tolerability; cohort F): 5 of 6
- Discontinuations to which hypokalemia contributed (Safety/tolerability; cohort F (all 800 mg/day)): 5 of 6
- Serum potassium, lowest recorded value (Safety/tolerability; cohort F, multiple study time points): 2.8 mmol/L
- Subjects with clinically significant reductions in serum potassium (Safety/tolerability; cohorts A through E, poststudy): 2 subjects
- Subjects with at least one mild‐to‐moderate AE (Safety/tolerability; cohorts D, E, and F): 100%
- AUC0‐∞, mean ± SD [3, 10]: 5908 ± 3959 ng˙h/mL
- AUC0‐t, mean ± SD [3, 10]: 2327 ± 731 ng˙;h/mL
- AUC0‐∞, mean ± SD [3, 11]: 14,734 ± 4555 ng˙h/mL
- AUC0‐t, mean ± SD [3, 11]: 7897 ± 2055 ng˙;h/mL
- AUC0‐∞, mean ± SD [3, 12]: 28,901 ± 13,317 ng˙h/mL
- AUC0‐t, mean ± SD [3, 12]: 19,119 ± 7317 ng˙;h/mL
- AUC0‐∞, mean ± SD [3, 13]: 66,456 ± 26,211 ng˙h/mL
- AUC0‐t, mean ± SD [3, 13]: 38,132 ± 8249 ng˙;h/mL
- AUC0‐∞, mean ± SD [3, 14]: 142,007 ± 16,279 ng˙h/mL
- AUC0‐t, mean ± SD [3, 14]: 88,243 ± 12,616 ng˙;h/mL
- half-life ([3]; human, plasma, oral): 32 to 68 h
- Tmax ([3]; human, plasma, oral, Median Tmax, range across doses, single doses 25–400 mg): 1.5 to 3 h
- Cmax ([3]; human, plasma, po, 25 mg): 298 ± 77 ng/mL
- half-life ([3]; human, plasma, po, 25 mg): 68.4 ± 35 h
- Cmax ([3]; human, plasma, po, 50 mg): 709 ± 490 ng/mL
- half-life ([3]; human, plasma, po, 50 mg): 51.4 ± 24 h
- Cmax ([3]; human, plasma, po, 100 mg): 1510 ± 909 ng/mL
- half-life ([3]; human, plasma, po, 100 mg): 31.9 ± 11 h
- Cmax ([3]; human, plasma, po, 200 mg): 3030 ± 1210 ng/mL
- half-life ([3]; human, plasma, po, 200 mg): 41 ± 17 h
- Cmax ([3]; human, plasma, po, 400 mg): 6320 ± 1280 ng/mL
- half-life ([3]; human, plasma, po, 400 mg): 38.6 ± 8 h
- Slope for LnAUC0‐t (dose proportionality, power model), with 95%CI ([3]; single doses 25–400 mg): 1.29 (95%CI, 1.18‐1.40)
- Slope for LnCmax (dose proportionality, power model), with 95%CI ([3]; single doses 25–400 mg): 1.11 (95%CI, 0.97‐1.26)
